Experimental data reported in paper PMC10441411 (bioRxiv, 2023).
Peptide text beside a SMILES is read from it. * marks the point of attachment. Cbz = O=C(OCc1ccccc1)*

Legend:
[1] = target: NR4A1 (Homo sapiens, UniProt P22736); experiment: NR4A1 degradation in human cell lines by immunoblotting; type: cell-based; conditions: CHL-1 cells
Procedure, shortened: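 CHL-1 and A375 human melanoma cells were grown in DMEM with 10% FBS and penicillin/streptomycin. Screening used 250 nM test compound for 16 h, read by immunoblot plus densitometry (n=2). A 16 h dose series gave the 50% degradation concentration. For pathway tests, CHL-1 were pretreated 10 min with 0.5 μM MG132 or 10 μM VHL 032, then exposed 16 h to DMSO or 500 nM. Lysates were made in RIPA with DTT.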

[2] = target: NR4A1; conditions: read-out: binding affinity of celastrol to NR4A1 (Kd); cited from earlier work
[3] = tested on: B16F10 melanoma; experiment: B16F10 melanoma syngeneic tumor growth; type: in vivo, mouse; conditions: WT mice; 1.8 mg/kg NR-V04 or 0.75 mg/kg celastrol i.p. twice a week from day 7
[4] = tested on: NR4A1 mRNA; experiment: NR4A1 mRNA by qPCR in CHL-1 cells; type: cell-based, human; conditions: 500 nM, time course, ACTB control
[5] = tested on: MC38 colon adenocarcinoma; experiment: MC38 colon cancer syngeneic tumor growth; type: in vivo, mouse; conditions: WT mice; 1.8 mg/kg NR-V04 or 0.75 mg/kg celastrol i.p. twice a week from day 7
Procedure, shortened: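 Mouse MC38 or Yummer1.7 cells (5 × 10^5) in PBS injected s.c. into 7–9-week-old WT or NSG hosts. Dosing started day 7 once tumors were palpable: test compound 1.8 mg/kg i.p. twice weekly, with celastrol 0.75 mg/kg (1.67 μmol/kg) in MC38 only. Vehicle was 50% phosal PG/45% miglyol 810N/5% polysorbate 80. Tumors were grown to 2 cm diameter endpoint.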

Chain of NR4A1 (Homo sapiens, UniProt P22736) (P22736 whole entry): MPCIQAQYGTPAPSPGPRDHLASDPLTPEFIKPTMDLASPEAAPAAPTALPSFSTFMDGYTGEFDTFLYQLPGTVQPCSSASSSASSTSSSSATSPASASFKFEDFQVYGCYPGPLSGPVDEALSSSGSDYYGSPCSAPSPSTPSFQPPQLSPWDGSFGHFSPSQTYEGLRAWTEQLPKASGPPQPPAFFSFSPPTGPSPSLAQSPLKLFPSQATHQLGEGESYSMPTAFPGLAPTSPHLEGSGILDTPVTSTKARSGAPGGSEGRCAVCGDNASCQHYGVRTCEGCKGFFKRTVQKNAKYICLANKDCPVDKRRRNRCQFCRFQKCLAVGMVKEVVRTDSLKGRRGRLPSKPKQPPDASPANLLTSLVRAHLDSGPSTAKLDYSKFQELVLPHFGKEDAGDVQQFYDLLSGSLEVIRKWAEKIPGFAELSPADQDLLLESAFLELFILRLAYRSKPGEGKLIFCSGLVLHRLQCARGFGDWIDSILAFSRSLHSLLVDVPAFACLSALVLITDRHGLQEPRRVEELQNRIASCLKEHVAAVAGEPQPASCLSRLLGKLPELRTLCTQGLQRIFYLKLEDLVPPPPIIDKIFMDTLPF

## CC(C)C[C@@H](C=O)NC(=O)[C@H](CC(C)C)NC(=O)[C@H](CC(C)C)NC(=O)OCc1ccccc1 [MG132] (Cbz-Leu-Leu-Leu-aldehyde)
[1]; 0.5 μM MG132 10 minutes, then 500 nM NR-V04 16 hours
  effect of pretreatment on NR-V04-reduced NR4A1 protein level: effectively rescued

## CC(=O)N[C@H](C(=O)N1C[C@H](O)C[C@H]1C(=O)NCc1ccc(-c2scnc2C)cc1)C(C)(C)C [VHL-032]
[1]; 10 μM VHL 032 10 minutes, then 500 nM NR-V04 16 hours
  effect of pretreatment on NR-V04-induced degradation of NR4A1: prevented

## CC1=C(O)C(=O)C=C2C1=CC=C1[C@@]2(C)CC[C@@]2(C)[C@@H]3C[C@](C)(C(=O)O)CC[C@]3(C)CC[C@]12C [celastrol]
[2]
  Kd: 290 nM
[3]
  tumor growth, B16F10 melanoma: increased growth
[4]
  NR4A1 mRNA level: increase in NR4A1 mRNA levels after 2 hrs
[5]
  tumor growth, MC38 model: failed to inhibit tumor growth
[1]; 250 nM, 16 hours, immunoblotting and densitometry
  NR4A1 protein level, initial screening: did not alter
[1]; 16 hours, dose series
  NR4A1 protein level: did not change
